pKi: −log10 of the molar value. The source made the active and inactive calls. No cut-off for these calls is given here.
How the values were obtained:
[1] = biological target: D(1B) dopamine receptor (Homo sapiens, UniProt P21918); assay: Displacement of […] from human D5 receptor expressed in HEK293T cell membranes; parameters: species or system HEK-293T
[2] = biological target: D(1A) dopamine receptor (Homo sapiens, UniProt P21728); assay: Displacement of […] from human D1 receptor expressed in HEK293T cell membranes; parameters: species or system HEK-293T
Chain of D(1A) dopamine receptor (P21728 whole entry): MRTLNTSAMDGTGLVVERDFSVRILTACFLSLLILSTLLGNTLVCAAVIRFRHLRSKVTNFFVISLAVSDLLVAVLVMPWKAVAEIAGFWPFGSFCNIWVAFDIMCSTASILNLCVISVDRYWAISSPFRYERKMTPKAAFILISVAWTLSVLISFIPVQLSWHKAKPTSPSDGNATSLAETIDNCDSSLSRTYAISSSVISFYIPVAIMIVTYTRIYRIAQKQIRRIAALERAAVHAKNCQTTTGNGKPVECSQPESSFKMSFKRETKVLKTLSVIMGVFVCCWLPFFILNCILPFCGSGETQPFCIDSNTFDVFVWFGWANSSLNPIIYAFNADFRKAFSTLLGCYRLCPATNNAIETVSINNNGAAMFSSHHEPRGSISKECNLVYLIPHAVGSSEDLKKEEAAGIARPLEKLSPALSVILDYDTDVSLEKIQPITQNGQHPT

[3] = biological target: D(3) dopamine receptor (Rattus norvegicus) (UniProt P19020); assay: Displacement of BP897 from D3 receptor in rat brain lateral septum nuclei at 5 MBq after 45 mins by phosphorus imaging based autoradiography; conditions: 5 M, tested as the 18F-labelled form
Chain of D(3) dopamine receptor (Rattus norvegicus) (P19020 whole entry): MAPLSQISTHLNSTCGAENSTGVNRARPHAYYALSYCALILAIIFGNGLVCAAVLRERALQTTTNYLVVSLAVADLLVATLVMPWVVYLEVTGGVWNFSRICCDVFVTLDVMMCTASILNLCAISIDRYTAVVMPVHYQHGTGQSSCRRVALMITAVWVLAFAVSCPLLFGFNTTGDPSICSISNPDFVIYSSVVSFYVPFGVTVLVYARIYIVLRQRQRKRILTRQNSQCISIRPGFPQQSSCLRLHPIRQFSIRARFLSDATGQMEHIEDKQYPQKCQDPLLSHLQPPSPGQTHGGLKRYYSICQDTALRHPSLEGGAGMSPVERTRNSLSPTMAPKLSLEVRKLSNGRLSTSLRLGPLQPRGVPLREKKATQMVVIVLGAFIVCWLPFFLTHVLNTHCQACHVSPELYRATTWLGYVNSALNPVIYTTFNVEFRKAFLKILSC

[4] = biological target: T1, D(4) dopamine receptor (Homo sapiens, UniProt P21917); assay: Displacement of [3H]spiperone from human D4 receptor expressed in CHO cell membranes
T1 sequence (P21917 whole entry): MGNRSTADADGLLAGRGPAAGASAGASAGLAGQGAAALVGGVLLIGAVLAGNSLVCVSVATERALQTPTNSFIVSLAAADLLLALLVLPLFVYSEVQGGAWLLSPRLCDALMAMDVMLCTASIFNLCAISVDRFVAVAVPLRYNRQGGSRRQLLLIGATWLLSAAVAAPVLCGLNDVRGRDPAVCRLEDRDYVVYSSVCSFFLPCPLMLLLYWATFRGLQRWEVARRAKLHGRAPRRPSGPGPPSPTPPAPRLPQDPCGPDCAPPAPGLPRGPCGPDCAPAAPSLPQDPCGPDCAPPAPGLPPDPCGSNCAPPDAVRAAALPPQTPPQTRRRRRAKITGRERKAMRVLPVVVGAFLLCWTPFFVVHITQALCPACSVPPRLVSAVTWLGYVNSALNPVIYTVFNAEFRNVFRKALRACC

[5] = biological target: D(3) dopamine receptor (Homo sapiens, UniProt P35462); assay: Displacement of [3H]spiperone from human D3 receptor expressed in CHO cell membranes
Chain of D(3) dopamine receptor (P35462 whole entry): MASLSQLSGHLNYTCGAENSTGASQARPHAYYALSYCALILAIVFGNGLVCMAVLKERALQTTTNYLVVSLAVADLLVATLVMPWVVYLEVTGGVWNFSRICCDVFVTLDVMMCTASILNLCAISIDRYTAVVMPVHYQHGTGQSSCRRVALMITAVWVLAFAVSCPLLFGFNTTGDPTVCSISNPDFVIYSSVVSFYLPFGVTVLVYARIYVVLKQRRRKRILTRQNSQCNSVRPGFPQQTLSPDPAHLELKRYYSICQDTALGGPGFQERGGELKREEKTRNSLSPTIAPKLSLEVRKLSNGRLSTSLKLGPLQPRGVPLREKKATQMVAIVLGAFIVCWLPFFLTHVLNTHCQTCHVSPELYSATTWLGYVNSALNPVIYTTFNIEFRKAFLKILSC

[6] = biological target: 5-hydroxytryptamine receptor 2A (Homo sapiens, UniProt P28223); assay: Displacement of [3H]ketanserin from human 5-HT2A receptor expressed in HEK293T cell membranes; parameters: species or system HEK-293T
Chain of 5-hydroxytryptamine receptor 2A (P28223 whole entry): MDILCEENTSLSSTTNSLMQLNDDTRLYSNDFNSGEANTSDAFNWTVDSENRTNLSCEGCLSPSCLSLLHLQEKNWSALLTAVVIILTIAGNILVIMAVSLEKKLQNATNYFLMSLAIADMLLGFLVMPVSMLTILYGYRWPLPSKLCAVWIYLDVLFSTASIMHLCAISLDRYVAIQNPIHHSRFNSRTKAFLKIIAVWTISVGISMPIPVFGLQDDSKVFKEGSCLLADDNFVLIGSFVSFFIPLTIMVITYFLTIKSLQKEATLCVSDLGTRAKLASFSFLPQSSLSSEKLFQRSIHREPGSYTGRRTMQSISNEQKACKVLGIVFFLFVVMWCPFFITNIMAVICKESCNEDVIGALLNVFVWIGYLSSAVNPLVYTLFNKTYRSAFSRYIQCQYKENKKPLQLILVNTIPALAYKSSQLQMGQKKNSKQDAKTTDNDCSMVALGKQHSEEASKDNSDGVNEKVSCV

[7] = species: Homo sapiens; assay: Selectivity ratio of Ki for human D2-short receptor expressed in CHO cell membranes to Ki for human D3 receptor expressed in CHO cell membranes; format: cell-based
[8] = biological target: D(3) dopamine receptor (Rattus norvegicus) (UniProt P19020); assay: Displacement of BP897 from D3 receptor in rat brain striatum at 5 MBq after 45 mins by phosphorus imaging based autoradiography; conditions: 5 M, tested as the 18F-labelled form
[9] = biological target: D(3) dopamine receptor (Rattus norvegicus) (UniProt P19020); assay: Displacement of BP897 from D3 receptor in rat brain cortex at 5 MBq after 45 mins by phosphorus imaging based autoradiography; conditions: 5 M, tested as the 18F-labelled form
[10] = biological target: D(3) dopamine receptor (Rattus norvegicus) (UniProt P19020); assay: Displacement of BP897 from D3 receptor in rat brain islands of calleja at 5 MBq after 45 mins by phosphorus imaging based autoradiography; conditions: 5 M, tested as the 18F-labelled form
[11] = Displacement of […] from porcine cerebral cortex 5-HT1A receptor; parameters: species or system Sus scrofa
[12] = biological target: T2, D(2) dopamine receptor (Homo sapiens, UniProt P14416); assay: Displacement of [3H]spiperone from human D2-short receptor expressed in CHO cell membranes
T2 sequence (P14416 whole entry): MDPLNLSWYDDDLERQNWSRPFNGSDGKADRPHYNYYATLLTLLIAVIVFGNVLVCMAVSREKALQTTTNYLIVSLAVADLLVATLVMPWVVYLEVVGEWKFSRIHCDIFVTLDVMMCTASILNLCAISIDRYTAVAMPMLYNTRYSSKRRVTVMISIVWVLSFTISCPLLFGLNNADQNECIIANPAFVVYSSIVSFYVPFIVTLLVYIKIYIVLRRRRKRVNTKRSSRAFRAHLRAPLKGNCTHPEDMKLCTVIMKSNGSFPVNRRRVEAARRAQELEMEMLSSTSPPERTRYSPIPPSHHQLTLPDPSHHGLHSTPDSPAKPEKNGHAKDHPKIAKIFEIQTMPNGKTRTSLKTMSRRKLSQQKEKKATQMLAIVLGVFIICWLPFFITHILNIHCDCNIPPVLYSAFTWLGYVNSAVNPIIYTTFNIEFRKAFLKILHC

[13] = biological target: T2, D(2) dopamine receptor; assay: Displacement of [3H]spiperone from human D2-long receptor expressed in CHO cell membranes
[14] = species: Homo sapiens; assay: Selectivity ratio of Ki for human D2-long receptor expressed in CHO cell membranes to Ki for human D3 receptor expressed in CHO cell membranes; format: cell-based
[15] = system: Rhesus monkey; assay: Reduction in cocaine-maintained responding in monkey at 0.18 to 0.32 mg/kg, im administered as single dose 15 mins prior to self administration of 0.1 mg/kg, iv per injection of cocaine for 100 mins relative to control; format: functional, Macaca mulatta; parameters: scale not given: the % may be the effect or the level left
Procedure, shortened: (§1)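 Male rhesus monkeys trained to respond for cocaine and food under daily 2 h FR30 sessions. Sessions ran in order: food 1, a 100-min i.v. cocaine (or saline) component, then food 2. Saline pretreatment served as baseline. Values are mean ± S.E.M. of four experiments, with significance by two-tailed t-test (p < 0.05).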

[16] = system: Rhesus monkey; assay: Reduction in cocaine-maintained responding in monkey administered im 15 mins prior to self administration of 0.1 mg/kg, iv per injection of cocaine for 100 mins; format: functional, organism-based; conditions: Macaca mulatta; procedure, shortened: as §1
[17] = system: Rhesus monkey; assay: Reduction in food reinforcement-maintained behavior in monkey at 0.18 to 0.32 mg/kg, im administered as single dose 15 mins prior to food reinforcement during second component of session relative to control; format: functional, Macaca mulatta; parameters: scale not given: the % may be the effect or the level left; procedure, shortened: as §1
[18] = system: Rhesus monkey; assay: Reduction in cocaine-maintained responding in monkey at 0.18 to 0.32 mg/kg, im administered as single dose 15 mins prior to self administration of 0.01 to 0.03 mg/kg, iv per injection of cocaine for 100 mins relative to control; format: functional, Macaca mulatta; parameters: scale not given: the % may be the effect or the level left; procedure, shortened: as §1
[19] = system: Rhesus monkey; assay: Reduction in cocaine-maintained responding in monkey at 0.18 to 0.32 mg/kg, im administered as single dose 15 mins prior to self administration of 0.003 mg/kg, iv per injection of cocaine for 100 mins relative to control; format: functional, Macaca mulatta; parameters: scale not given: the % may be the effect or the level left; procedure, shortened: as §1
[20] = system: Rhesus monkey; assay: Reduction in food reinforcement-maintained behavior in monkey at 0.18 to 0.32 mg/kg, im administered as single dose 15 mins prior to food reinforcement during first component of session relative to control; format: functional, Macaca mulatta; parameters: scale not given: the % may be the effect or the level left; conditions: in the assay text read “0.32 mg/kg” for “0.18 to 0.32 mg/kg”; procedure, shortened: as §1
[21] = species: Homo sapiens; assay: Selectivity ratio of Ki for human 5-HT2A receptor expressed in HEK293T cell membranes to Ki for human D3 receptor expressed in CHO cell membranes; format: cell-based
[22] = species: Homo sapiens; assay: Selectivity ratio of Ki for human D1 receptor expressed in HEK293T cell membranes to Ki for human D3 receptor expressed in CHO cell membranes; format: cell-based
[23] = species: Homo sapiens; assay: Selectivity ratio of Ki for human D5 receptor expressed in HEK293T cell membranes to Ki for human D3 receptor expressed in CHO cell membranes; format: cell-based
[24] = species: Homo sapiens; assay: Selectivity ratio of Ki for human D4 receptor expressed in CHO cell membranes to Ki for human D3 receptor expressed in CHO cell membranes; format: cell-based
[25] = Selectivity ratio of Ki for porcine cerebral cortex 5-HT1A receptor to Ki for human D3 receptor expressed in CHO cell membranes; format: cell-based
[26] = Drug uptake in rat brain ventricles at 10 to 15 MBq, iv after 40 mins by PET imaging method; format: ADME, organism-based, Brain ventricle; conditions: in vivo
[27] = Drug uptake in rat brain ependyma cell layer at 10 to 15 MBq, iv after 60 mins by phosphorus imaging based autoradiography; format: ADME, organism-based; conditions: in vivo, 1 h
Procedure, shortened: (§2)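 Rats injected with the [¹⁸F]-labelled radioligand, alone or co-injected with BP897. Coronal brain sections taken at 60 min p.i. for ex-vivo autoradiography and overlaid with HE-stained sections. Uptake expressed as region of interest-to-background ratio, with control animals compared against BP897 co-injected animals.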

[28] = Drug uptake in rat brain calleja islands at 10 to 15 MBq, iv after 60 mins by phosphorus imaging based autoradiography; format: ADME, organism-based, Calleja island; conditions: in vivo, 1 h; procedure, shortened: as §2
[29] = Drug uptake in rat brain plexus tissue at 10 to 15 MBq, iv after 60 mins by phosphorus imaging based autoradiography; format: ADME, organism-based; conditions: in vivo, 1 h; procedure, shortened: as §2
[30] = Drug uptake in rat pituitary gland at 10 to 15 MBq, iv after 40 mins by PET imaging method; format: ADME, organism-based; conditions: in vivo
Procedure, shortened: (§3)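 In vivo PET scan of rats given the [¹⁸F]-labelled radioligand. Whole pituitary gland uptake measured at 40 min p.i. as %ID/g, with or without BP897 pretreatment.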

[31] = Drug uptake in rat pituitary gland at 10 to 15 MBq, iv after 40 mins pretreated with D3 ligand BP897 by PET imaging method; format: ADME, organism-based; conditions: in vivo; procedure, shortened: as §3
[32] = system: Brain; assay: Drug uptake in rat brain at 10 to 15 MBq, iv after 40 mins by PET imaging method; format: ADME, organism-based; conditions: in vivo
[33] = Drug uptake in rat brain ventricles at 10 to 15 MBq, iv after 60 mins by phosphorus imaging based autoradiography; format: ADME, organism-based, Brain ventricle; conditions: in vivo, 1 h; procedure, shortened: as §2
[34] = Drug uptake in rat brain striatum at 10 to 15 MBq, iv after 60 mins by phosphorus imaging based autoradiography; format: ADME, organism-based; conditions: in vivo, 1 h; procedure, shortened: as §2
[35] = tested as the 18F-labelled form

Chain of D(1B) dopamine receptor (P21918 whole entry): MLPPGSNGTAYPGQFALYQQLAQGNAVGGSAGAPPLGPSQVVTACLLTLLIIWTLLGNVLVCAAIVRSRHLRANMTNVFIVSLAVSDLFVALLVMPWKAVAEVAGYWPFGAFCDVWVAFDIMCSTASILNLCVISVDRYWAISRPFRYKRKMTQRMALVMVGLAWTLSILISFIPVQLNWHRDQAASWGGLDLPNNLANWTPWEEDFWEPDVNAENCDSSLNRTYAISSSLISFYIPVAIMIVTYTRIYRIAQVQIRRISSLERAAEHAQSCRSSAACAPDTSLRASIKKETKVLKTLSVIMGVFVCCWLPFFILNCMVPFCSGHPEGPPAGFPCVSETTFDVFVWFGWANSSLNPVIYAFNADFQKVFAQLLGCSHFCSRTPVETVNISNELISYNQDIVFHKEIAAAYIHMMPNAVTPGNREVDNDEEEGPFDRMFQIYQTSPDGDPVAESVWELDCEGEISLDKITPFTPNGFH

Q: With CN(C)C(=O)N[C@H]1CC[C@H](CCN2CCN(c3cccc(Cl)c3Cl)CC2)CC1 [CARIPRAZINE] as the compound, how does the pKi [1] read?
A: Its pKi is 5.10.

Q: With O=C(NCCCCN1CCN(c2ccccc2OCCF)CC1)c1cc2ccccn2n1 as the compound, how does the pKi [2] read?
A: Its pKi is 6.07.

Q: What about the inhibition [3] of the same compound?
A: Its inhibition is “Active”.

Q: What about the pKi [4] of the same compound?
A: Its pKi is 6.80.

Q: What about the pKi [5] of the same compound?
A: Its pKi is 9.51.

Q: What about the pKi [6] of the same compound?
A: The pKi was 6.28.

Q: And the pKi [1]?
A: Its pKi is 5.42.

Q: And the Ratio Ki [7, 35]?
A: Its Ratio Ki is 68.

Q: What about the inhibition [8] of the same compound?
A: Its inhibition is “Active”.

Q: And the inhibition [9]?
A: The inhibition was “Active”.

Q: And the inhibition [10]?
A: Its inhibition is “Active”.

Q: What about the pKi [11] of the same compound?
A: The pKi was 8.19.

Q: What about the pKi [12] of the same compound?
A: The pKi was 7.68.

Q: What about the pKi [13] of the same compound?
A: Its pKi is 7.41.

Q: And the Ratio Ki [14, 35]?
A: Its Ratio Ki is 130.

Q: Which results are given for O=C(NCCCCN1CC[N+]2(CCOc3ccccc32)CC1)c1cc2ccccn2n1?
A: pKi [2]: 5.24; pKi [4]: < 5.00; pKi [5]: 6.70; pKi [6]: < 5.00; pKi [1]: < 4.30; pKi [11]: 6.05; pKi [12]: 5.35; pKi [13]: 5.20

Q: Which results are given for COc1ccccc1N1CCN(CCCCNC(=O)c2cc3ccccn3n2)CC1?
A: Activity [15]: 45%; Activity [16]: Dose-dependent effect; pKi [11]: 8.00; Activity [17]: 80%; Activity [18]: 70 - 75%; Activity [19]: <25%; Activity [20]: 30%

Q: With CC(C)(C)c1nc(N2CCN(CCCCNC(=O)c3cc4ccccc4s3)CC2)cc(C(F)(F)F)n1 as the compound, how does the pKi [2] read?
A: Its pKi is < 5.00.

Q: And the pKi [4]?
A: Its pKi is < 5.00.

Q: And the pKi [5]?
A: The pKi was 8.62.

Q: And the Ratio Ki [21]?
A: The Ratio Ki was 1000 to 20000.

Q: What about the pKi [6] of the same compound?
A: Its pKi is 5.15.

Q: What about the pKi [1] of the same compound?
A: The pKi was < 5.00.

Q: What about the Ratio Ki [7] of the same compound?
A: Its Ratio Ki is 1000 to 20000.

Q: What about the Ratio Ki [22] of the same compound?
A: Its Ratio Ki is 1000 to 20000.

Q: What about the pKi [11] of the same compound?
A: The pKi was < 4.30.

Q: And the Ratio Ki [23]?
A: The Ratio Ki was 1000 to 20000.

Q: And the pKi [12]?
A: The pKi was 5.57.

Q: And the Ratio Ki [24]?
A: The Ratio Ki was 1000 to 20000.

Q: And the pKi [13]?
A: The pKi was 5.40.

Q: And the Ratio Ki [14]?
A: Its Ratio Ki is 1000 to 20000.

Q: What about the Ratio Ki [25] of the same compound?
A: Its Ratio Ki is 1000 to 20000.

Q: Which results are given for CC(C)(C)c1nc(N2CCN(CCCCNC(=O)c3cc4ccccn4n3)CC2)cc(C(F)(F)F)n1?
A: pKi [2]: 5.12; pKi [4]: 5.33; pKi [5]: 8.92; pKi [6]: 5.57; pKi [1]: 5.24; pKi [11]: 5.01; pKi [12]: 6.70; pKi [13]: 6.37; Ratio Ki [25]: 8000

Q: What does the source list for O=C(NCCCCN1CCN(c2ccccc2OCC[18F])CC1)c1cc2ccccn2n1?
A: Drug uptake [26]: Active; Drug uptake [27]: Active; Drug uptake [28]: Not Active; pKi [5]: 9.51; Drug uptake [29]: Active; Drug uptake [30]: 0.394 % ID/g; Drug uptake [31]: Not Active; Drug uptake [32]: Active; Drug uptake [33]: Active; Drug uptake [34]: Not Active

— ChEMBL document CHEMBL4052643, “Development of molecular tools based on the dopamine D3 receptor ligand FAUC 329 showing inhibiting effects on drug and food maintained behavior” (Bioorg Med Chem, 2017)
